Test results from ChEMBL document CHEMBL4411330, “Effects of Systematic Shortening of Noncovalent C8 Side Chain on the Cytotoxicity and NF-κB Inhibitory Capacity of Pyrrolobenzodiazepines (PBDs)” (J Med Chem, 2019).
Activity calls are given as the source filed them. The calls are words filed in the database; no cut-off is given here.

Legend:
[1] = molecular target: T1, Nuclear factor NF-kappa-B p105 subunit (Homo sapiens) (UniProt P19838); assay: Inhibition of NF-kappaB in human JJN-3 cells assessed as reduction in p50 DNA binding activity up to 30 nM after 4 hrs by ELISA; format: cell-based
T1 sequence (whole entry): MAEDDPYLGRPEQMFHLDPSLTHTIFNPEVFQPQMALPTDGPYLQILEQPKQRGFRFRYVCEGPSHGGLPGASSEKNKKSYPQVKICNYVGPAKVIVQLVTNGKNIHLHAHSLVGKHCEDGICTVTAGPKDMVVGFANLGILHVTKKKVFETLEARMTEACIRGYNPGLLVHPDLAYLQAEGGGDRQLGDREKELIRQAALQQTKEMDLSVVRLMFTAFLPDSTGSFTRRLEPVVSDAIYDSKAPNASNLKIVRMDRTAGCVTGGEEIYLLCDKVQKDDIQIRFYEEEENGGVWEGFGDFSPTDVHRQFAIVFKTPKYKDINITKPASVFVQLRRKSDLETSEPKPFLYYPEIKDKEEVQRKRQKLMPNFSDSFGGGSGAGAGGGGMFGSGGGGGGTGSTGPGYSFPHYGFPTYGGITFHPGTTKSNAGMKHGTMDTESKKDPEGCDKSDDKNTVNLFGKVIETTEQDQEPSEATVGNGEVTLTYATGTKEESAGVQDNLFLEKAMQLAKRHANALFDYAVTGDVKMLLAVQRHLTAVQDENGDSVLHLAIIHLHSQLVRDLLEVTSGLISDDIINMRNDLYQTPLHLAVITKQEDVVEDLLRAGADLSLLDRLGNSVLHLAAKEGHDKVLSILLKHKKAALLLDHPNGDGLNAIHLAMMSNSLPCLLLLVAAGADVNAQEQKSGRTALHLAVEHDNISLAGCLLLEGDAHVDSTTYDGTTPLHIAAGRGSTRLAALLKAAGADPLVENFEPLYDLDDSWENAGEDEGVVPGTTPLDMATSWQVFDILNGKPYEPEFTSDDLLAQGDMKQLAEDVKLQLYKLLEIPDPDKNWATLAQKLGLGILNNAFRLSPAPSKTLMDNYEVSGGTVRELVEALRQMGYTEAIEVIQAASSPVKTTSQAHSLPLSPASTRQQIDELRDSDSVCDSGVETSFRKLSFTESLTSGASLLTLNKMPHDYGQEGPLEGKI

JJN-3 = assay: Cytotoxicity against human JJN-3 cells assessed as cell death after 48 hrs by annexin V/propidium iodide-staining based flow cytometry; format: functional; conditions: JJN-3, 48 h, read-out: LC50 (the source's name)
How it was run: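 JJN-3 cells were grown in DMEM with 20% FBS, 1% pen/strep and 1% pyruvate at 37 °C, 5% CO2. They were seeded at 1,000,000 cells/ml and exposed to compound from 1 nM upward for 48 h, in triplicate. Cell death was measured by Annexin V-FITC/propidium iodide flow cytometry, and LC50 was derived from sigmoidal dose-response curves.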

[2] = molecular target: T2, Transcription factor RelB (Homo sapiens) (UniProt Q01201); assay: Inhibition of NF-kappaB in human JJN-3 cells assessed as reduction in RelB DNA binding activity up to 30 nM after 4 hrs by ELISA; format: cell-based
T2 sequence (whole entry): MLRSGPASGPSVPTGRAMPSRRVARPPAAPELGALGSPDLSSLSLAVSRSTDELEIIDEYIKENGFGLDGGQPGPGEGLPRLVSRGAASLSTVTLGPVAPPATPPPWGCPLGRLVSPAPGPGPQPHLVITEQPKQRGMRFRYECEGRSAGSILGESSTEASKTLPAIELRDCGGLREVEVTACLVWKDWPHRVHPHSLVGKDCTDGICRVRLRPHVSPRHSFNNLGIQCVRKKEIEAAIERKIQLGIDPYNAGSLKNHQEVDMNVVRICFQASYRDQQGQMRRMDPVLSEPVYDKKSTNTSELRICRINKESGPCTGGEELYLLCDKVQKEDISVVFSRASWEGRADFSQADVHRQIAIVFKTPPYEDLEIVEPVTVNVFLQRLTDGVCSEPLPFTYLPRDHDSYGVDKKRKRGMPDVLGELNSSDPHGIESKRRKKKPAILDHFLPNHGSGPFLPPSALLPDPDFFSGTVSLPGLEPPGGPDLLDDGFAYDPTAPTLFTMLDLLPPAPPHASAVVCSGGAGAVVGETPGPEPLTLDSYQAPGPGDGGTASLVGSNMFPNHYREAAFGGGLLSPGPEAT

[3] = Therapeutic index, ratio of LC50 for human T cells to LC50 for human primary CLL cells; format: toxicity; conditions: T cells versus primary CLL cells, read-out: TI
[4] = Therapeutic index, ratio of LC50 for human B cells to LC50 for human primary CLL cells; format: toxicity; conditions: B cells versus primary CLL cells, read-out: TI
[5] = Cytotoxicity against human primary CLL cells assessed as cell death after 48 hrs by annexin V/propidium iodide-staining based flow cytometry; format: functional; conditions: read-out: LC50 (the source's name)
How it was run: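 Primary patient CLL cells were isolated by Histopaque density gradient, phenotyped by flow cytometry and used within 24 h. Culture was RPMI with 10% FBS, 1% glutamate and 1% pen/strep, plus IL-4 5 ng/ml added with compound, at 37 °C, 5% CO2. Cells at 1,000,000 cells/ml were treated from 1 nM upward for 48 h, in triplicate. Annexin V-FITC/PI was read by flow cytometry, and LC50 came from sigmoidal dose-response fits.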

[6] = Cytotoxicity against human T cells assessed as cell death after 48 hrs by annexin V/propidium iodide-staining based flow cytometry; conditions: read-out: LC50
How it was run: (§1)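 Normal peripheral blood B or T cells from three donors were isolated by Histopaque density gradient and phenotyped for CD19/CD3/CD38/CD49d. They were used within 24 h in RPMI with 10% FBS, 1% glutamate and 1% pen/strep at 37 °C, 5% CO2. Cells at 1,000,000 cells/ml were exposed from 1 nM upward for 48 h, in triplicate. FITC-Annexin V/PI staining was read by flow cytometry, and LC50 was taken from the dose-response curves.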

[7] = Cytotoxicity against human B cells assessed as cell death after 48 hrs by annexin V/propidium iodide-staining based flow cytometry; conditions: read-out: LC50; how it was run: as §1
[8] = molecular target: Transcription factor p65 (Homo sapiens) (UniProt Q04206); assay: Inhibition of NF-kappaB in human JJN-3 cells assessed as reduction in p65 DNA binding activity up to 30 nM after 4 hrs by ELISA; format: cell-based
Chain of Transcription factor p65 (Homo sapiens) (Q04206 whole entry): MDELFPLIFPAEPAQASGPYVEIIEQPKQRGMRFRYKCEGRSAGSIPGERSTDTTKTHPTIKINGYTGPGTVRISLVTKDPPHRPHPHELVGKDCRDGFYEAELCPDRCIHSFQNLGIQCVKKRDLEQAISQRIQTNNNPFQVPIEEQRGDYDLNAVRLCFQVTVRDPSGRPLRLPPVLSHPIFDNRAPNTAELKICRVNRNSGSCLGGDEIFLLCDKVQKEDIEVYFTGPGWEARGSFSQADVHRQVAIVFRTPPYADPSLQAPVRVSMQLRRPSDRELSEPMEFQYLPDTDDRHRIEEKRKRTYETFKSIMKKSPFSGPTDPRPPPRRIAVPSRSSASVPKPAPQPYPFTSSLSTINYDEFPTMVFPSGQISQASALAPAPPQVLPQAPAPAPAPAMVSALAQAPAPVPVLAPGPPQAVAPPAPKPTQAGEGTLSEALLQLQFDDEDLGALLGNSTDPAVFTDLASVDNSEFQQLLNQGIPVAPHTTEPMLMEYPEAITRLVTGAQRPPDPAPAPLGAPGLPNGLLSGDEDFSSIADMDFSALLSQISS

[9] = molecular target: T3, Nuclear factor NF-kappa-B p100 subunit (Homo sapiens) (UniProt Q00653); assay: Inhibition of NF-kappaB in human JJN-3 cells assessed as reduction in p52 DNA binding activity up to 30 nM after 4 hrs by ELISA; format: cell-based
T3 sequence (whole entry): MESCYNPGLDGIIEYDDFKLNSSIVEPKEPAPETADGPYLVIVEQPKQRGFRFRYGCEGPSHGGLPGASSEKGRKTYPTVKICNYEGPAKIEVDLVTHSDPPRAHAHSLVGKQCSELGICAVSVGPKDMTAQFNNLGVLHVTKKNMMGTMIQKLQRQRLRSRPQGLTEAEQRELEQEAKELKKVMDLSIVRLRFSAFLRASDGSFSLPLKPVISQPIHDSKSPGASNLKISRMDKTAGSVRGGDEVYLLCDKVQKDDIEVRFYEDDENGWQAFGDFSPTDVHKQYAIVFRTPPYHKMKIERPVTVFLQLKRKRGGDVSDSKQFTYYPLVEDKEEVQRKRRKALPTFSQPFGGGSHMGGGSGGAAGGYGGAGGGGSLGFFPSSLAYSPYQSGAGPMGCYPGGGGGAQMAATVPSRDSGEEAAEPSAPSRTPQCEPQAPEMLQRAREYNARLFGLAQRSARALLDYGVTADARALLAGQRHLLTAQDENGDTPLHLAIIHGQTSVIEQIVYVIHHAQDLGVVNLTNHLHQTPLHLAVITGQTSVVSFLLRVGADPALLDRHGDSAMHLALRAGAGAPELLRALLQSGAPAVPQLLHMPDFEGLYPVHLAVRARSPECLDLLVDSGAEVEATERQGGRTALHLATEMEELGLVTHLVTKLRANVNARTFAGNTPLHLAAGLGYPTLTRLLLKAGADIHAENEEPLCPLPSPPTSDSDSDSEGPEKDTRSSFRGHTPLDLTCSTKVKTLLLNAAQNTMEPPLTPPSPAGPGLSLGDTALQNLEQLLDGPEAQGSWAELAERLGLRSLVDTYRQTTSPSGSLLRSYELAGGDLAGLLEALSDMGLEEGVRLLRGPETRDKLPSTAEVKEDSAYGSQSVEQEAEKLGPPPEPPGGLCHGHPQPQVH

Row | Compound | inhibition [1] | CC50 (JJN-3) | inhibition [2] | selectivity ratio [3] | selectivity ratio [4] | CC50 [5] | CC50 at 48 h [6] | CC50 at 48 h [7] | inhibition [8] | inhibition [9]
1 | COc1cc2c(cc1OCCCC(=O)Nc1ccc3occc3c1)N=C[C@@H]1CCCN1C2=O | Active | 0.044 µM | inactive | 415 | 149 | 0.0094 µM | 3.9 µM | 1.4 µM | Active | –
2 | COC(=O)c1cc(NC(=O)c2cc3cc(NC(=O)CCCOc4cc5c(cc4OC)C(=O)N4CCC[C@H]4C=N5)ccc3o2)cn1C | inactive | 0.03 µM | Active | 227 | 124 | 0.0075 µM | 1.7 µM | 0.93 µM | – | inactive
3 | COc1cc2c(cc1OCCCC(=O)Nc1ccccc1)N=C[C@@H]1CCCN1C2=O | Active | 0.0264 µM | inactive | – | – | 0.0116 µM | – | – | inactive | –
4 | CCNC(=O)CCCOc1cc2c(cc1OC)C(=O)N1CCC[C@H]1C=N2 | – | 28.7 µM | – | – | – | 11.7 µM | – | – | – | –
5 | COc1cc2c(cc1OCCCC(=O)Nc1ccc3c(c1)CCO3)N=C[C@@H]1CCCN1C2=O | – | 0.0147 µM | – | – | – | 0.0051 µM | – | – | – | –
6 | CCCOc1ccc(NC(=O)CCCOc2cc3c(cc2OC)C(=O)N2CCC[C@H]2C=N3)cc1 | – | 0.0087 µM | – | 129 | 45.9 | 0.0085 µM | 1.1 µM | 0.39 µM | – | –
7 | CCCCNC(=O)CCCOc1cc2c(cc1OC)C(=O)N1CCC[C@H]1C=N2 | – | 51.6 µM | – | – | – | 22.4 µM | – | – | – | –
8 | CCOc1ccc(NC(=O)CCCOc2cc3c(cc2OC)C(=O)N2CCC[C@H]2C=N3)cc1 | Active | 0.0156 µM | inactive | 517 | 129 | 0.0058 µM | 3 µM | 0.75 µM | inactive | inactive
9 | COC(=O)c1cc2cc(NC(=O)CCCOc3cc4c(cc3OC)C(=O)N3CCC[C@H]3C=N4)ccc2o1 | – | 0.049 µM | – | 236 | 46.1 | 0.0089 µM | 2.1 µM | 0.41 µM | – | –
10 | COc1cc2c(cc1OCCCC(=O)Nc1ccc(O)cc1)N=C[C@@H]1CCCN1C2=O | Active | 2.2 µM | inactive | – | – | 5.5 µM | – | – | inactive | –
11 | COc1cc2c(cc1OCCCC(=O)Nc1cccc(C)c1)N=C[C@@H]1CCCN1C2=O | – | 0.0202 µM | – | – | – | 0.0136 µM | – | – | – | –
12 | CNC(=O)CCCOc1cc2c(cc1OC)C(=O)N1CCC[C@H]1C=N2 | – | 18.5 µM | – | – | – | 16.1 µM | – | – | – | –
13 | COc1cc2c(cc1OCCCC(=O)Nc1cccnc1)N=C[C@@H]1CCCN1C2=O | – | 1.6 µM | – | – | – | 4.2 µM | – | – | – | –
14 | COc1ccc(NC(=O)CCCOc2cc3c(cc2OC)C(=O)N2CCC[C@H]2C=N3)cc1 | Active | 0.0153 µM | inactive | 77.5 | 71.9 | 0.0089 µM | 0.69 µM | 0.64 µM | inactive | –
15 | COC(=O)c1cc(NC(=O)c2cc(NC(=O)CCCOc3cc4c(cc3OC)C(=O)N3CCC[C@H]3C=N4)cn2C)cn1C | – | 0.021 µM | – | – | – | 0.039 µM | – | – | – | –
16 | COc1cc2c(cc1OCCCC(=O)Nc1ccncc1)N=C[C@@H]1CCCN1C2=O | – | 6.7 µM | – | – | – | 4.9 µM | – | – | – | –
17 | COc1cc2c(cc1OCCCC(=O)Nc1ccc(C)cc1)N=C[C@@H]1CCCN1C2=O | – | 0.0175 µM | – | – | – | 0.0123 µM | – | – | – | –
18 | COc1cc2c(cc1OCCCC(=O)NC1CCCCC1)N=C[C@@H]1CCCN1C2=O | – | 1.4 µM | – | 1.74 | 0.24 | 7.1 µM | 12.4 µM | 1.7 µM | – | –
19 | CCCNC(=O)CCCOc1cc2c(cc1OC)C(=O)N1CCC[C@H]1C=N2 | – | 12.7 µM | – | – | – | 25.1 µM | – | – | – | –
20 | COc1cc2c(cc1OCCCC(=O)Nc1ccc3c(c1)CCC3)N=C[C@@H]1CCCN1C2=O | – | 0.03 µM | – | – | – | 0.0077 µM | – | – | – | –
21 | COc1cc2c(cc1OCCCC(=O)Nc1ccc(C)c(C)c1)N=C[C@@H]1CCCN1C2=O | – | 0.0237 µM | – | – | – | 0.0086 µM | – | – | – | –
